Measurements pooled from the literature.
Values after ≈ are worked out from the molar mass of the structure shown.

| SMILES | test | system | setting | quantity | result |
| --- | --- | --- | --- | --- | --- |
| CC(=O)Nc1cc(Nc2cc(NC3CC3)n3ncc(C#N)c3n2)ccc1N(C)[C@H]1CCOC1 | shake flask | PBS | 24 h, pH 7.4, 22 °C | kinetic solubility | 21 µg/mL (≈ 47 µM) |
| CC[C@H](C)[C@H](NC(=O)[C@H](Cc1ccccc1)NC(=O)[C@H](Cc1ccc(O)cc1)NC(=O)[C@@H]1CCCN1C(=O)[C@H](N)CCCCN)C(=O)N1CCC[C@H]1C(=O)N[C@@H](CC(C)C)C(=O)NCC(=O)N[C@H](CCCCN)C(=O)NCC(=O)N[C@@H](CCC(=O)O)C(=O)N[C@H](C(=O)N[C@@H](CC(N)=O)C(=O)N[C@@H](CC(C)C)[C@@H](O)CC(=O)N[C@H](C(=O)N[C@@H](C)C(=O)N[C@@H](CCC(=O)O)C(=O)N1CCC[C@@H]1C(=O)N[C@@H](CCCCNC(=O)CCC(=O)O[C@H]1CC[C@@]2(C)C(=CC[C@H]3[C@@H]4CC[C@H]([C@H](C)CCCC(C)C)[C@@]4(C)CC[C@@H]32)C1)C(N)=O)C(C)C)C(C)C | – | aqueous buffer | pH 6.5 | thermodynamic solubility | 951 µg/mL |
| CCCn1nc(C(=O)N2CCCCC2)c2c1CCC(N(C)Cc1ccc(F)cc1)C2 (centres unmarked) | – | PBS | 16 h, pH 7.4 | thermodynamic solubility | 2400 µM |
| Brc1ccccc1CNc1nc(NCc2ccccc2)c2ccccc2n1 | – | aqueous buffer | pH 6.2 | solubility | 0.24 µg/mL (≈ 0.572 µM) |
| CC(=O)N[C@@H](CCCNC(=N)N)C(=O)N[C@H]1CSSC[C@@H](C(=O)N[C@H](C(N)=O)[C@@H](C)O)NC(=O)[C@H](CCCNC(=N)N)NC(=O)[C@H](Cc2c[nH]cn2)NC(=O)[C@H](C)NC(=O)CNC(=O)[C@H](Cc2c[nH]c3ccccc23)NC(=O)[C@H](CC(=O)O)NC(=O)[C@H](CCC(N)=O)NC(=O)[C@H](Cc2c[nH]c3ccccc23)NC(=O)[C@H](C(C)C)NC1=O | absorbance | water | – | thermodynamic solubility | > 1000 µM |
| CC[C@H](C)[C@H](NC(=O)[C@H](Cc1ccccc1)NC(=O)[C@@H](CCCCN)NC(=O)[C@@H]1CCCN1C(=O)[C@@H](N)Cc1ccc(O)cc1)C(=O)N1CCC[C@H]1C(=O)N[C@@H](CC(C)C)C(=O)NCC(=O)N[C@H](CCCCN)C(=O)NCC(=O)N[C@@H](CCC(=O)O)C(=O)N[C@H](C(=O)N[C@@H](CC(N)=O)C(=O)N[C@@H](CC(C)C)[C@@H](O)CC(=O)N[C@H](C(=O)N[C@@H](C)C(=O)N[C@@H](CCC(=O)O)C(=O)N1CCC[C@@H]1C(=O)N[C@@H](CCCCNC(=O)CCC(=O)O[C@H]1CC[C@@]2(C)C(=CC[C@H]3[C@@H]4CC[C@H]([C@H](C)CCCC(C)C)[C@@]4(C)CC[C@@H]32)C1)C(N)=O)C(C)C)C(C)C | – | aqueous buffer | pH 6.5 | thermodynamic solubility | > 3000 µg/mL |
| Brc1cccc2c(NCc3ccccc3)nc(NCc3ccccc3)nc12 | – | aqueous buffer | pH 5 | solubility | 0.42 µg/mL (≈ 1 µM) |
| CC[C@H](C)[C@H](NC(=O)[C@@H](CCCCN)NC(=O)[C@H](Cc1ccc(O)cc1)NC(=O)[C@@H]1CCCN1C(=O)[C@@H](N)Cc1ccc(O)cc1)C(=O)N1CCC[C@H]1C(=O)N[C@@H](CC(C)C)C(=O)NCC(=O)N[C@H](CCCCN)C(=O)NCC(=O)N[C@@H](CCC(=O)O)C(=O)N[C@H](C(=O)N[C@@H](CC(N)=O)C(=O)N[C@@H](CC(C)C)[C@@H](O)CC(=O)N[C@H](C(=O)N[C@@H](C)C(=O)N[C@@H](CCC(=O)O)C(=O)N1CCC[C@@H]1C(=O)N[C@@H](CCCCNC(=O)CCC(=O)O[C@H]1CC[C@@]2(C)C(=CC[C@H]3[C@@H]4CC[C@H]([C@H](C)CCCC(C)C)[C@@]4(C)CC[C@@H]32)C1)C(N)=O)C(C)C)C(C)C | – | aqueous buffer | pH 6.5 | thermodynamic solubility | > 2440 µg/mL |
| CC(=O)N[C@@H](CCCNC(=N)N)C(=O)N[C@H]1CSSC[C@@H](C(=O)N[C@H](C(N)=O)[C@@H](C)O)NC(=O)[C@H](CCCNC(=N)N)NC(=O)[C@H](Cc2c[nH]cn2)NC(=O)[C@H](C)NC(=O)CNC(=O)[C@H](Cc2c[nH]c3ccccc23)NC(=O)[C@H](CC(=O)O)NC(=O)[C@H](CCC(N)=O)NC(=O)[C@H](Cc2cn(C)c3ccccc23)NC(=O)[C@H](C(C)C)NC1=O | absorbance | water | – | thermodynamic solubility | > 1000 µM |
| Brc1cccc(Nc2nc(NCc3ccccc3)c3ccccc3n2)c1 | – | aqueous buffer | pH 7.4 | solubility | < 0.01 µg/mL |
| CC(=O)Oc1ccccc1C(=O)O | – | aqueous buffer | 72 h, pH 6.8, 37 °C | thermodynamic solubility | 158000 µg/mL |
| COc1ccc(C2CC(=O)c3c(O)cc(O)cc3O2)cc1O (centres unmarked) | shake flask | aqueous buffer | 24 h, pH 5, 25 °C | thermodynamic solubility | 9.33 µg/mL |
| COc1cccc2c(NCc3ccccc3)nc(-n3c(=O)oc4ccccc43)nc12 | – | aqueous buffer | pH 6.2 | solubility | < 0.01 µg/mL |
| CC[C@H](C)[C@H](NC(=O)[C@H](Cc1ccccc1)NC(=O)[C@H](Cc1ccc(O)cc1)NC(=O)[C@@H](CCCCN)NC(=O)[C@@H](N)Cc1ccc(O)cc1)C(=O)N1CCC[C@H]1C(=O)N[C@@H](CC(C)C)C(=O)NCC(=O)N[C@H](CCCCN)C(=O)NCC(=O)N[C@@H](CCC(=O)O)C(=O)N[C@H](C(=O)N[C@@H](CC(N)=O)C(=O)N[C@@H](CC(C)C)[C@@H](O)CC(=O)N[C@H](C(=O)N[C@@H](C)C(=O)N[C@@H](CCC(=O)O)C(=O)N1CCC[C@@H]1C(=O)N[C@@H](CCCCNC(=O)CCC(=O)O[C@H]1CC[C@@]2(C)C(=CC[C@H]3[C@@H]4CC[C@H]([C@H](C)CCCC(C)C)[C@@]4(C)CC[C@@H]32)C1)C(N)=O)C(C)C)C(C)C | – | aqueous buffer | pH 6.5 | thermodynamic solubility | < 1 µg/mL |
